Data set [1] deals with Rattus norvegicus. Description: Drug level in Sprague-Dawley rat treated with RM5064 at 6.4 mg/kg, iv measured at 0.25 to 1 hrs post dose. It is filed as ADME, organism-based. The conditions noted are these: in vivo.
Data set [2] has as its system Rattus norvegicus. Description: Drug level in Sprague-Dawley rat treated with RM5038 at 6.4 mg/kg, iv measured at 0.25 to 1 hrs post dose. The conditions noted are these: in vivo. It is filed as ADME, organism-based.
Data set [3] concerns Plasma. Description: Drug level in Sprague-Dawley rat plasma treated with RM-5061 at 10 to 75 mg/kg administered via oral gavage qd for 28 consecutive days. As to conditions: in vivo. Format: ADME, organism-based. An outline of the steps: (§1)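 In a sub-acute study, Sprague-Dawley rats were dosed once daily for 28 consecutive days at 10, 30 or 75 mg/kg, given as a yellow suspension. There were four groups of up to 30 rats each (15M/15F) to assess systemic exposure.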

For data set [4], the system named is Rattus norvegicus. Description: Drug level in Sprague-Dawley rat treated with Nitazoxanide at 6 mg/kg, iv measured at 0.7 to 2.1 hrs post dose. Format: ADME, organism-based. As to conditions: in vivo.
The test system of data set [5] is Plasma. The experiment in a line: Elimination half life in Sprague-Dawley rat assessed as tizoxanide level in plasma at 10 to 75 mg/kg administered via oral gavage qd for 28 consecutive days. It is filed as ADME, organism-based. As to conditions: in vivo. An outline of the steps: as §1
Another data set has as its system Canis familiaris. Description: Drug level in Beagle dog plasma treated with RM-5061 up to 25 mg/kg administered orally as gelatin capsule once daily for 28 days measured on day 1 and 29. The conditions noted are these: in vivo, po, 672 h. Format: ADME, organism-based, Canis lupus familiaris. An outline of the steps:
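Beagle dogs received the drug orally in a single gelatin capsule at 5, 15 or 25 mg/kg once daily for 28 consecutive days in a sub-acute toxicity study assessing systemic exposure.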

For data set [6], the system named is Rattus norvegicus. Description: AUC (0 to t) in Sprague-Dawley rat assessed as RM-4848 level in plasma at 6 mg/kg, iv administered as single dose. It is filed as ADME, organism-based. As to conditions: in vivo. Summed up: (§2)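 Rats in groups of three received one compound as a single oral dose (30 mg/kg) or a single intravenous injection (6 mg/kg), with four compounds studied separately. Serial blood samples were drawn at 5, 10, 15 and 30 min and at 1, 2, 4, 8, 23 and 24 h post-dose. Plasma parent drug and metabolites were quantified and PK parameters were derived.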

The subject of data set [7] is Rattus norvegicus. Description: Cmax in Sprague-Dawley rat assessed as RM-4848-glucuronide level in plasma at 30 mg/kg, po administered as single dose. Details: dose 30 mg/kg, route oral. Format: ADME, organism-based. As to conditions: in vivo. Summed up:
as §2

Data set [8] has as its system Rattus norvegicus. Description: AUC (0 to t) in Sprague-Dawley rat assessed as RM-4848-glucuronide level at 6 mg/kg, iv administered as single dose. Format: ADME, organism-based. The conditions noted are these: in vivo. Summed up:
as §2

Data set [9] concerns Rattus norvegicus. The experiment in a line: AUC (0 to t) in Sprague-Dawley rat assessed as RM-4848-glucuronide level in plasma at 30 mg/kg, po administered as single dose. Format: ADME, organism-based. As to conditions: in vivo. An outline of the steps:
as §2

The subject of data set [10] is Rattus norvegicus. Description: Elimination half life in Sprague-Dawley rat assessed as RM-4848 level in plasma at 6.4 mg/kg, iv. It is filed as ADME, organism-based. The conditions noted are these: in vivo.
Data set [11] concerns Rattus norvegicus. Description: Drug metabolism in Sprague-Dawley rat assessed as RM-4848-glucuronide formation at 6.4 mg/kg, iv measured at 0.25 to 1 hrs post dose. Format: ADME, organism-based. As to conditions: in vivo.
The subject of data set [12] is Plasma. The experiment in a line: Drug metabolism in Sprague-Dawley rat assessed as RM-4848 formation in plasma at 30 mg/kg, po measured at 0.25 to 0.5 post dose. Format: ADME, organism-based. The conditions noted are these: in vivo. An outline of the steps:
as §2

For data set [13], the system named is Rattus norvegicus. Description: Tmax in Sprague-Dawley rat assessed as RM-4848-glucuronide level in plasma at 30 mg/kg, po administered as single dose. As to conditions: in vivo. Format: ADME, organism-based. An outline of the steps:
(§3)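 Rats in groups of three got a single oral dose (30 mg/kg) or a single intravenous injection (6 mg/kg). Serial blood samples were taken at 5, 10, 15 and 30 min and at 1, 2, 4, 8, 23 and 24 h post-dose for plasma drug and glucuronide levels. Bioavailability came from oral versus intravenous AUC after dose correction to 30 mg/kg.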

For data set [14], the system named is Plasma. The experiment in a line: Drug metabolism in Sprague-Dawley rat assessed as RM-4848 formation in plasma at 6.4 mg/kg, iv measured at 1 to 4 hrs post dose. Format: ADME, organism-based. As to conditions: in vivo.
Data set [15] deals with Rattus norvegicus. Description: Elimination half life in Sprague-Dawley rat assessed as RM-4848-glucuronide level at 6.4 mg/kg, iv. It is filed as ADME, organism-based. As to conditions: in vivo.
The test system of data set [16] is Plasma. Description: Drug metabolism in Sprague-Dawley rat assessed as RM-4848-glucuronide formation in plasma at 6 mg/kg, iv administered as single dose. It is filed as ADME, organism-based. As to conditions: in vivo. An outline of the steps:
as §2

The subject of data set [17] is Rattus norvegicus. The experiment in a line: Cmax in Sprague-Dawley rat assessed as RM-4848 level in plasma at 6 mg/kg, iv administered as single dose. Format: ADME, organism-based. Details: dose 6 mg/kg, route intravenous. The conditions noted are these: in vivo. An outline of the steps: as §2
The test system of data set [18] is Rattus norvegicus. The experiment in a line: Cmax in Sprague-Dawley rat assessed as RM-4848 level in plasma at 30 mg/kg, po administered as single dose. As to conditions: in vivo. It is filed as ADME, organism-based. Also on record: dose 30 mg/kg, route oral. Summed up:
as §2

Data set [19] concerns Rattus norvegicus. Description: Oral bioavailability in Sprague-Dawley rat assessed as RM-4848 level in plasma at 30 mg/kg administered as single dose. It is filed as ADME, organism-based. The conditions noted are these: in vivo. An outline of the steps:
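Groups of three rats received a single oral dose (30 mg/kg) or intravenous dose (6 mg/kg), with serial blood sampling from 5 min to 24 h. Absolute bioavailability came from the AUC after oral versus intravenous dosing, with the AUC corrected for dose to 30 mg/kg.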

Data set [20] has as its system Plasma. The experiment in a line: Drug metabolism in Sprague-Dawley rat assessed as RM4848-glucuronide formation in plasma at 30 mg/kg, po measured at 0.25 to 0.5 post dose. The conditions noted are these: in vivo. Format: ADME, organism-based. An outline of the steps: as §2
Data set [21] deals with Rattus norvegicus. Description: Elimination half life in Sprague-Dawley rat assessed as RM-4848 level in plasma at 30 mg/kg, po administered as single dose. Format: ADME, organism-based. As to conditions: in vivo. Summed up: as §2
Data set [22] has as its system Rattus norvegicus. The experiment in a line: Cmax in Sprague-Dawley rat assessed as RM-4848-glucuronide level at 6 mg/kg, iv administered as single dose. It is filed as ADME, organism-based. Details: dose 6 mg/kg, route intravenous. As to conditions: in vivo. An outline of the steps: as §2
Data set [23] has as its system Rattus norvegicus. The experiment in a line: Elimination half life in Sprague-Dawley rat assessed as RM-4848-glucuronide level at 30 mg/kg, po administered as single dose. Format: ADME, organism-based. The conditions noted are these: in vivo. Summed up:
as §2

Data set [24] concerns Rattus norvegicus. The experiment in a line: AUC (0 to t) in Sprague-Dawley rat assessed as RM-4848 level in plasma at 30 mg/kg, po administered as single dose. Format: ADME, organism-based. As to conditions: in vivo. Summed up: as §2
Data set [25] concerns Rattus norvegicus. The experiment in a line: Tmax in Sprague-Dawley rat assessed as RM-4848-glucuronide formation at 6.4 mg/kg, iv. It is filed as ADME, organism-based. As to conditions: in vivo. Summed up: as §3
Data set [26] has as its system Plasma. Description: Drug level in Sprague-Dawley rat plasma treated with RM5038 at 6 mg/kg, iv administered as single dose. It is filed as ADME, organism-based. As to conditions: in vivo. An outline of the steps: as §2
In data set [27] the test system is Plasma. The experiment in a line: Drug level in Sprague-Dawley rat plasma treated with RM5064 at 30 mg/kg, po administered as single dose. It is filed as ADME, organism-based. As to conditions: in vivo. An outline of the steps: as §2

Consider `O=C(Nc1ncc(Cl)s1)c1ccccc1O`, for which the Drug metabolism entry in the data set on Rattus norvegicus [1] and in the data set on Rattus norvegicus [2] was “Metabolite_Detected” in each case.

Consider `O=C(Nc1ncc([N+](=O)[O-])s1)c1ccccc1O` [TIZOXANIDE], for which the Drug metabolism entry in the data set with Plasma [3], with Rattus norvegicus [4] and with Canis familiaris was “Metabolite_Detected” throughout. The beta t1/2 in the data set on Plasma [5] lay within 0.7 to 3.7 h.

For `CC(=O)Oc1ccccc1C(=O)Nc1ncc(Cl)s1`, the AUCt in the data set with Rattus norvegicus [6] was 3480 ng·h/mL; in the data set on Rattus norvegicus [8], 19400 ng·h/mL; with Rattus norvegicus [9], 10040 ng·h/mL; in the data set with Rattus norvegicus [24] it was 130 ng·h/mL. For the same compound, the Cmax stood at 2080 ng/mL in the data set on Rattus norvegicus [7], 9980 ng/mL in the data set with Rattus norvegicus [17], 101 ng/mL in the data set with Rattus norvegicus [18] and 17300 ng/mL in the data set on Rattus norvegicus [22]. Further, the “beta t1/2” value was 0.67 h in the data set on Rattus norvegicus [10], 2.5 to 3.2 h in the data set with Rattus norvegicus [15], 3 h with Rattus norvegicus [21] and 6.14 h in the data set with Rattus norvegicus [23]. Further, the Drug metabolism entry in the data set with Rattus norvegicus [11], in the data set on Plasma [12], in the data set on Plasma [14], with Plasma [16] and in the data set with Plasma [20] was “Metabolite_Detected” each time. Further, the Tmax in the data set on Rattus norvegicus [13] fell in the range of 0.25 to 0.5 h; in the data set with Rattus norvegicus [25], 0.25 to 1 h. Besides, the F in the data set with Rattus norvegicus [19] is reported as 1%.

As to `O=C(Nc1ncc(Cl)s1)c1ccccc1O[C@@H]1O[C@H](C(=O)O)[C@@H](O)[C@H](O)[C@H]1O`, the Drug metabolism entry in the data set with Rattus norvegicus [1], in the data set on Plasma [26], in the data set on Rattus norvegicus [2] and in the data set on Plasma [27] was “Metabolite_Detected” in each case.

For the origin of these results see ChEMBL document CHEMBL3997766, “Synthesis and pre-clinical studies of new amino-acid ester thiazolide prodrugs” (Eur J Med Chem, 2017).
